Measured values from ChEMBL document CHEMBL1121371, “Antihypertensive 5,6-diarylpyridazin-3-ones” (1980).
Several values for one entry are separate records, joined by “and”; a condition that tells them apart may be missing. Equal entries are not always repeated. Activity calls are given as the source filed them. No cut-off for these calls is given here.

What was measured:
[1] = system: Rattus norvegicus; assay: Antihypertensive activity in spontaneously hypertensive rats was measured as average blood pressure at 100 mg/kg, po after 24 hours of postdose-2; format: functional
Procedure, shortened: (§1)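 Spontaneously hypertensive rats aged 12 to 16 weeks, in groups of five with systolic pressure of 170 mmHg or more. Oral dosing as a solution or suspension in 0.25% methylcellulose, 5 mL/kg, with a vehicle control group. Tail-cuff systolic pressure was read predose and 4 and 24 h after each of two doses. Values were compared with predose by Student's t test.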

[2] = system: Rattus norvegicus; assay: Antihypertensive activity in spontaneously hypertensive rats was measured as average blood pressure at 100 mg/kg, p.o. before predose; format: functional; settings: route oral; procedure, shortened: as §1
[3] = system: Rattus norvegicus; assay: Antihypertensive activity in spontaneously hypertensive rats was measured as average blood pressure at 100 mg/kg, p.o. after 24 hours of postdose; format: functional; settings: route oral; procedure, shortened: as §1
[4] = system: Rattus norvegicus; assay: Antihypertensive activity in spontaneously hypertensive rats was measured as change in heart rate at 100 mg/kg peroral dose; No significant change is heart rate; format: functional; settings: route oral
[5] = system: Rattus norvegicus; assay: Antihypertensive activity in spontaneously hypertensive rats was measured as average blood pressure at 100 mg/kg, p.o. after 4 hours of postdose-2; format: functional; settings: route oral; procedure, shortened: as §1
[6] = system: Rattus norvegicus; assay: Antihypertensive activity in spontaneously hypertensive rats was measured as average blood pressure at 100 mg/kg, p.o. after 4 hours of postdose; format: functional; settings: route oral; procedure, shortened: as §1
[7] = system: Rattus norvegicus; assay: Antihypertensive activity in spontaneously hypertensive rats was measured as average blood pressure at 75 mg/kg, po after 4 hours of postdose-1.; format: functional
[8] = system: Rattus norvegicus; assay: Antihypertensive activity in spontaneously hypertensive rats was measured as average blood pressure at 75 mg/kg, p.o. before predose; format: functional; settings: route oral
[9] = system: Rattus norvegicus; assay: Antihypertensive activity in spontaneously hypertensive rats was measured as average blood pressure at 75 mg/kg, p.o. after 4 hours of postdose-2; format: functional; settings: route oral
[10] = system: Rattus norvegicus; assay: Antihypertensive activity in spontaneously hypertensive rats was measured as average blood pressure at 75 mg/kg, p.o. after 24 hours of postdose-1; format: functional; settings: route oral
[11] = system: Rattus norvegicus; assay: Antihypertensive activity in spontaneously hypertensive rats was measured as average blood pressure at 75 mg/kg, p.o. after 24 hours of postdose-2; format: functional; settings: route oral
[12] = system: Rattus norvegicus; assay: Antihypertensive activity in […] hypertensive rats was measured as average blood pressure at 50 mg/kg, p.o. after 4 hours of postdose-1; format: functional; settings: route oral
[13] = system: Rattus norvegicus; assay: Antihypertensive activity in spontaneously hypertensive rats was measured as average blood pressure at 30 mg/kg, p.o. before predose; format: functional; settings: route oral; procedure, shortened: as §1
[14] = system: Rattus norvegicus; assay: Antihypertensive activity in […] hypertensive rats was measured as average blood pressure at 100 mg/kg, p.o. after 4 hours of postdose-1.; format: functional; settings: route oral
[15] = system: Rattus norvegicus; assay: Antihypertensive activity in spontaneously hypertensive rats was measured as average blood pressure at 30 mg/kg, p.o. after 24 hours of postdose-1; format: functional; settings: route oral; procedure, shortened: as §1
[16] = system: Rattus norvegicus; assay: Antihypertensive activity in spontaneously hypertensive rats was measured as average blood pressure at 10 mg/kg, p.o. before predose; format: functional; settings: route oral; procedure, shortened: as §1
[17] = system: Rattus norvegicus; assay: Antihypertensive activity in […] hypertensive rats was measured as average blood pressure at 50 mg/kg, p.o. before predose; format: functional; settings: route oral
[18] = system: Rattus norvegicus; assay: Antihypertensive activity in spontaneously hypertensive rats was measured as increase in heart rate at 30 mg/kg peroral dose; (+)=Increased heart rate; format: functional, organism-based; set-up: dose 30 mg/kg
[19] = system: Rattus norvegicus; assay: Antihypertensive activity in DOCA hypertensive rats was measured as average blood pressure at 10 mg/kg, p.o. after 24 hours of postdose-1; settings: route oral
[20] = system: Rattus norvegicus; assay: Antihypertensive activity in […] hypertensive rats was measured as average blood pressure at 100 mg/kg, po after 4 hours of postdose-2; format: functional
[21] = system: Rattus norvegicus; assay: Antihypertensive activity in […] hypertensive rats was measured as average blood pressure at 100 mg/kg, p.o. after 24 hours of postdose-2; format: functional; settings: route oral
[22] = system: Rattus norvegicus; assay: Antihypertensive activity in DOCA hypertensive rats was measured as average blood pressure at 25 mg/kg, p.o. after 24 hours of postdose-2; settings: route oral
[23] = system: Rattus norvegicus; assay: Antihypertensive activity in […] hypertensive rats was measured as average blood pressure at 50 mg/kg, p.o. after 4 hours of postdose-2; format: functional; settings: route oral
[24] = system: Rattus norvegicus; assay: Antihypertensive activity in […] hypertensive rats was measured as average blood pressure at 100 mg/kg, p.o. after 4 hours of postdose-1; format: functional; settings: route oral
[25] = system: Rattus norvegicus; assay: Antihypertensive activity in spontaneously hypertensive rats was measured as average blood pressure at 30 mg/kg, p.o. after 4 hours of postdose-2; format: functional; settings: route oral; procedure, shortened: as §1
[26] = system: Rattus norvegicus; assay: Antihypertensive activity in spontaneously hypertensive rats was measured as increase in heart rate at 100 mg/kg peroral dose; (+)=Increased heart rate; format: functional, organism-based; set-up: dose 100 mg/kg
[27] = system: Rattus norvegicus; assay: Antihypertensive activity in […] hypertensive rats was measured as average blood pressure at 50 mg/kg, p.o. after 24 hours of postdose-1; format: functional; settings: route oral
[28] = system: Rattus norvegicus; assay: Antihypertensive activity in DOCA hypertensive rats was measured as average blood pressure at 10 mg/kg, p.o. after 4 hours of postdose-1.; settings: route oral
[29] = system: Rattus norvegicus; assay: Antihypertensive activity in DOCA hypertensive rats was measured as average blood pressure at 25 mg/kg, p.o. after 24 hours of postdose-1; settings: route oral
[30] = system: Rattus norvegicus; assay: Antihypertensive activity in spontaneously hypertensive rats was measured as average blood pressure at 100 mg/kg, p.o. after 24 hours of postdose-1.; format: functional; settings: route oral; procedure, shortened: as §1
[31] = system: Rattus norvegicus; assay: Antihypertensive activity in […] hypertensive rats was measured as average blood pressure at 50 mg/kg, p.o. after 24 hours of postdose-2; format: functional; settings: route oral
[32] = system: Rattus norvegicus; assay: Antihypertensive activity in spontaneously hypertensive rats was measured as increase in heart rate at 10 mg/kg peroral dose; (+)=Increased heart rate; format: functional, organism-based; set-up: dose 10 mg/kg
[33] = system: Rattus norvegicus; assay: Antihypertensive activity in DOCA hypertensive rats was measured as average blood pressure at 25 mg/kg, po before predose
[34] = system: Rattus norvegicus; assay: Antihypertensive activity in DOCA hypertensive rats was measured as average blood pressure at 10 mg/kg, p.o. before predose; settings: route oral
[35] = system: Rattus norvegicus; assay: Antihypertensive activity in spontaneously hypertensive rats was measured as average blood pressure at 10 mg/kg, p.o. after 4 hours of postdose-2; format: functional; settings: route oral; procedure, shortened: as §1
[36] = system: Rattus norvegicus; assay: Antihypertensive activity in spontaneously hypertensive rats was measured as average blood pressure at 10 mg/kg, p.o. after 24 hours of postdose-1; format: functional; settings: route oral; procedure, shortened: as §1
[37] = system: Rattus norvegicus; assay: Antihypertensive activity in spontaneously hypertensive rats was measured as average blood pressure at 10 mg/kg, p.o. after 24 hours of postdose-2; format: functional; settings: route oral; procedure, shortened: as §1
[38] = system: Rattus norvegicus; assay: Antihypertensive activity in DOCA hypertensive rats was measured as average blood pressure at 25 mg/kg, p.o. after 4 hours of postdose-2; settings: route oral
[39] = system: Rattus norvegicus; assay: Antihypertensive activity in […] hypertensive rats was measured as average blood pressure at 100 mg/kg, p.o. before predose; format: functional; settings: route oral
[40] = system: Rattus norvegicus; assay: Antihypertensive activity in spontaneously hypertensive rats was measured as average blood pressure at 10 mg/kg, p.o. after 4 hours of postdose-1.; format: functional; settings: route oral; procedure, shortened: as §1
[41] = system: Rattus norvegicus; assay: Antihypertensive activity in spontaneously hypertensive rats was measured as average blood pressure at 30 mg/kg, po after 4 hours of postdose-1.; format: functional; procedure, shortened: as §1
[42] = system: Rattus norvegicus; assay: Antihypertensive activity in […] hypertensive rats was measured as average blood pressure at 100 mg/kg, p.o. after 24 hours of postdose-1; format: functional; settings: route oral
[43] = system: Rattus norvegicus; assay: Antihypertensive activity in DOCA hypertensive rats was measured as average blood pressure at 10 mg/kg, p.o. after 24 hours of postdose-2; settings: route oral
[44] = system: Rattus norvegicus; assay: Antihypertensive activity in spontaneously hypertensive rats was measured as average blood pressure at 30 mg/kg, p.o. after 24 hours of postdose-2; format: functional; settings: route oral; procedure, shortened: as §1
[45] = system: Rattus norvegicus; assay: Antihypertensive activity in DOCA hypertensive rats was measured as average blood pressure at 10 mg/kg, p.o. after 4 hours of postdose-2; settings: route oral
[46] = species on record: Rattus norvegicus; assay: Antihypertensive activity in spontaneously hypertensive rats was measured as decrease in heart rate; (-)=decreased heart rate; format: functional, organism-based
[47] = system: Rattus norvegicus; assay: Antihypertensive activity in spontaneously hypertensive rats was measured as average blood pressure at 100 mg/kg, p.o. after 4 hours of postdose-1; format: functional; settings: route oral; procedure, shortened: as §1
[48] = species on record: Rattus norvegicus; assay: Antihypertensive activity in spontaneously hypertensive rats was measured; (+)=Increased heart rate; format: functional, organism-based
[49] = system: Rattus norvegicus; assay: Antihypertensive activity in spontaneously hypertensive rats was measured as average blood pressure at 25 mg/kg, p.o. after 24 hours of postdose-1; format: functional; settings: route oral; procedure, shortened: as §1
[50] = system: Rattus norvegicus; assay: Antihypertensive activity in spontaneously hypertensive rats was measured as average blood pressure at 25 mg/kg, p.o. before predose; format: functional; settings: route oral; procedure, shortened: as §1
[51] = system: Rattus norvegicus; assay: Antihypertensive activity in spontaneously hypertensive rats was measured as average blood pressure at 25 mg/kg, p.o. after 24 hours of postdose-2; format: functional; settings: route oral; procedure, shortened: as §1
[52] = system: Rattus norvegicus; assay: Antihypertensive activity in spontaneously hypertensive rats was measured as average blood pressure at 25 mg/kg, p.o. after 4 hours of postdose-1.; format: functional; settings: route oral; procedure, shortened: as §1
[53] = system: Rattus norvegicus; assay: Antihypertensive activity in spontaneously hypertensive rats was measured as average blood pressure at 25 mg/kg, p.o. after 4 hours of postdose-2; format: functional; settings: route oral; procedure, shortened: as §1

N#Cc1c(O)nnc(-c2ccc(Cl)cc2)c1-c1ccc(Cl)cc1
BP [1]: 175 mmHg
BP [2]: 205 mmHg
BP [3]: 177 mmHg
Heart rate [4]: 0
BP [5]: 173 mmHg
BP [6]: 171 mmHg

CC(=O)c1c(-c2ccccc2)c(-c2ccccc2)nn(CCO)c1=O
BP [7]: 181 mmHg
BP [8]: 200 mmHg
BP [9]: 164 mmHg
BP [10]: 163 mmHg
BP [11]: 176 mmHg

CC(=O)c1c(-c2ccc(Cl)cc2)c(-c2ccc(Cl)cc2)nn(CCO)c1=O
BP [12]: 171 mmHg
BP [13]: 213 mmHg
BP [14]: 123 mmHg
BP [15]: 192 mmHg
BP [16]: 202 mmHg
BP [17]: 224 mmHg
Heart rate [18]: Increased heart rate
BP [19]: 192 mmHg
BP [1]: 193 mmHg
BP [20]: 164 mmHg and 127 mmHg
BP [21]: 195 mmHg and 130 mmHg
BP [22]: 208 mmHg
BP [2]: 218 mmHg
BP [23]: 182 mmHg
BP [24]: 169 mmHg
BP [25]: 164 mmHg
Heart rate [26]: Increased heart rate
BP [27]: 184 mmHg
BP [28]: 191 mmHg
BP [29]: 191 mmHg
BP [30]: 185 mmHg
BP [31]: 213 mmHg
Heart rate [32]: Increased heart rate
BP [5]: 174 mmHg
BP [33]: 235 mmHg
BP [6]: 173 mmHg
BP [34]: 224 mmHg
BP [35]: 191 mmHg
BP [36]: 203 mmHg
BP [37]: 197 mmHg
BP [38]: 188 mmHg
BP [39]: 222 mmHg and 125 mmHg
BP [40]: 187 mmHg
BP [41]: 200 mmHg
BP [42]: 178 mmHg and 125 mmHg
BP [43]: 210 mmHg
BP [44]: 206 mmHg
BP [45]: 188 mmHg

CC(=O)c1c(-c2ccc(Cl)cc2)c(-c2ccc(Cl)cc2)nn(CCN2CCCC2)c1=O
BP [13]: 212 mmHg
BP [15]: 187 mmHg
BP [16]: 208 mmHg
BP [1]: 146 mmHg
BP [46]: inactive
BP [2]: 192 mmHg
BP [25]: 191 mmHg
BP [30]: 138 mmHg
BP [5]: 142 mmHg
BP [35]: 202 mmHg
BP [36]: 204 mmHg
BP [37]: 207 mmHg
BP [47]: 155 mmHg
BP [40]: 205 mmHg
BP [41]: 200 mmHg
BP [44]: 199 mmHg

O=c1c(-c2ccccc2)c(-c2ccccc2)c(-c2ccccc2)nn1CCO
BP [1]: 188 mmHg
BP [2]: 200 mmHg
Heart rate [48]: Increased heart rate
BP [30]: 187 mmHg
BP [5]: 176 mmHg
BP [47]: 173 mmHg

Br.CC(=O)c1c(-c2ccc(Cl)cc2)c(-c2ccc(Cl)cc2)nn(CCN)c1=O
BP [49]: 162 mmHg
BP [50]: 194 mmHg
BP [51]: 183 mmHg
BP [52]: 184 mmHg
BP [53]: 177 mmHg
